Experimental data from different studies.
Lines come from different studies, so protocols differ.
Target: Mitogen-activated protein kinase kinase kinase 9 (MAP3K9, Homo sapiens, UniProt P80192)

SMILES	observed	mode	method	concentration	measurement	result
C#Cc1n[nH]c2c(-c3cn([C@@H](C)c4ccccc4)c(=O)[nH]c3=O)cc(F)cc12	enzyme activity	inhibitor	–	0.1 µM	inhibition	11%
CC(C)(C)c1cc(C=C(C#N)C#N)cc(Br)c1O	enzyme activity	inhibitor	–	0.5 µM	remaining activity	90.2%
COc1ncccc1-c1cnn2ccc(N3CCN(C(=O)OC(C)C)CC3)nc12	binding	–	competition with immobilised ligand	1 µM	remaining binding	100%
Cn1cc(-c2cccc(N3CCc4c(sc5c4CC(C)(C)C5)C3=O)c2CO)cc(Nc2ccncn2)c1=O	enzyme activity	inhibitor	–	1 µM	inhibition	-3%
C#Cc1n[nH]c2c(-c3cn([C@@H](C)c4ccccn4)c(=O)[nH]c3=O)cc(F)cc12	enzyme activity	inhibitor	–	0.1 µM	inhibition	8%
N#CC1(c2ccccn2)CCN(Cc2cc(C(=O)O)c(=O)n3ccccc23)CC1	cell-free assay	–	competition with immobilised ligand	1 µM	remaining binding	92%
Cn1cc(-c2cc(F)cc(N3CCn4c(cc5c4CCCC5)C3=O)c2CO)cc(Nc2ccc(N3CCN(C4COC4)CC3)cn2)c1=O	enzyme activity	inhibitor	–	0.1 µM	inhibition	4%
O=c1[nH]c2ccccc2n1C1CCN(Cc2ccc(-c3[nH]c4cc5ncnc5cc4nc3-c3ccccc3)cc2)CC1	cell-free assay	–	–	0.5 µM	remaining signal	93.9%
Cn1cncc1[C@](O)(COc1ccc(C#N)cc1-c1ccc(OC(F)(F)F)cc1)c1ccc(C#N)cc1	cell-free assay	–	competition with immobilised ligand	1 µM	remaining binding	81%
COc1cc(Nc2ncc(F)c(Nc3ccc4c(n3)NC(=O)C(C)(C)O4)n2)cc(OC)c1OC	binding	–	competition with immobilised ligand	10 µM	inhibition	99%
Cc1nn(C)cc1-c1nc2c(N3CCN(Cc4ccc(Cl)cc4)CC3)c(Cl)cnc2[nH]1	binding	–	competition with immobilised ligand	1 µM	remaining binding	15%
Nc1ncc(-c2nc(N3CCOCC3)nc(N3CCOCC3)n2)c(C(F)F)n1	binding	–	competition with immobilised ligand	10 µM	remaining binding	42%
